What is called IC50 is the concentration that gives 50% inhibition.

In one experiment the target is Gamma-secretase. Nature of the experiment: Inhibition of gamma-secretase activity in H4 human neuroglioma cells by measuring amyloid beta production; Inactive. Format: cell-based. Summed up:
(§1)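 H4 human neuroglioma cells expressing HPLAP-βAPP164SFAD, grown in high-glucose DMEM with 10% FBS, pen-strep, 2 mM glutamine and geneticin, plated in 96 wells; after attachment, medium swapped for Ultraculture containing compound (1% DMSO final), overnight incubation. Aβ1-40 in conditioned medium measured by sandwich ELISA (C-terminal Aβ40-specific capture, HRP N-terminal detection, TMB/phosphoric acid). Means of two experiments, 16 data points each.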
With `CCCCN(C)C(=O)[C@H](CC(=O)O)NC(=O)[C@H](CC(C)C)NC(=O)Cc1cc(F)cc(F)c1`, the IC50 was > 2500 nM.
Same read-out and setting: under `CCCCN(C)C(=O)[C@H](CC1CCCCC1)NC(=O)[C@@H]1CCCN1C(=O)Cc1cc(F)cc(F)c1` stands > 2500 nM; under `CCCCN(C)C(=O)[C@H](CCCCN)NC(=O)[C@H](CC(C)C)NC(=O)Cc1cc(F)cc(F)c1`, > 2500 nM; under `CCCCN(C)C(=O)[C@H](CC1CCCCC1)NC(=O)[C@@H](CC(C)C)NC(=O)Cc1cc(F)cc(F)c1`, > 2500 nM.

In a further experiment the target is Gamma-secretase. Briefly: Inhibition of gamma-secretase activity in H4 human neuroglioma cells by measuring amyloid beta production. Format: cell-based. Summed up:
as §1
The compound `CC(C)CNC(=O)[C@H](CC1CCCCC1)NC(=O)[C@H](CC(C)C)NC(=O)Cc1ccccc1` gave an IC50 of 150 nM.
On the same count and under the same terms, as for `CCOC(=O)[C@H](CC1CCCCC1)NC(=O)[C@H](CC(C)C)NC(=O)Cc1ccccc1`, the figure is 900 nM.
The same measure, in the same setting: under `CCCCN(CC)C(=O)[C@H](CC1CCCCC1)NC(=O)[C@H](CC(C)C)NC(=O)Cc1ccccc1` stands 55 nM; under `CCCCN(C)C(=O)[C@H](CC1CCCCC1)NC(=O)[C@H](CC(C)C)NC(=O)[C@](C)(O)c1ccccc1`, > 2500 nM; under `CCCCN(C)C(=O)[C@H](CC1CCCCC1)NC(=O)[C@H](CC(C)C)NC(=O)Cc1ccc(N)cc1`, 1100 nM.
Still for that read-out and setting: as for `CCCCN(C)C(=O)[C@H](CC1CCCCC1)NC(=O)[C@H](CC(C)C)NC(=O)Cc1cccc(OC)c1`, the figure is 480 nM; as for `CCCCN(C)C(=O)[C@H](CC1CCCCC1)NC(=O)[C@H](CC(C)C)NC(=O)Cc1cccc(F)c1`, 20 nM.
Regarding `CC(C)C[C@H](NC(=O)Cc1ccccc1)C(=O)N[C@@H](CC1CCCCC1)C(=O)N(C)C`, the midpoint of inhibition, the IC50, lay at 102 nM.
Still for that read-out and setting: as for `CCCCN(C)C(=O)[C@H](CC1CCCCC1)NC(=O)[C@H](CC(C)C)NC(=O)[C@@](C)(OC)c1ccccc1`, the figure is > 2500 nM; as for `CCCCN(C)C(=O)[C@H](CC1CCCCC1)NC(=O)[C@H](CC(C)C)NC(=O)Cc1ccccc1F`, 280 nM; as for `CCCCN(C)C(=O)[C@H](CC1CCCCC1)NC(=O)[C@H](CC(C)C)NC(=O)[C@H](O)c1ccccc1`, 240 nM.
As to `CCCCN(C)C(=O)[C@@H]1Cc2ccccc2CN1C(=O)[C@H](CC(C)C)NC(=O)[C@@H](O)c1ccccc1`, the midpoint of inhibition, the IC50, lay at 66 nM.
On to `CCCCN(C)C(=O)[C@H](CC1CCCCC1)NC(=O)[C@H](CC(C)C)NC(=O)[C@H](OC)c1ccccc1`, for which the IC50 is > 2500 nM.
Still for that read-out and setting: under `CCCCN(C)C(=O)[C@H](CC1CCCCC1)NC(=O)[C@H](CC(C)C)NC(=O)Cc1ccc(F)cc1` stands 36 nM.
Same read-out and setting: as for `CCCCN(C)C(=O)[C@H](CC1CCCCC1)NC(=O)[C@H](Cc1ccccc1)NC(=O)Cc1cc(F)cc(F)c1`, the figure is 2400 nM.
Still for that read-out and setting: as for `CC(C)C[C@H](NC(=O)Cc1ccc2ccccc2c1)C(=O)N[C@@H](CC1CCCCC1)[C@H](O)Cc1ccccc1C(=O)NC(C)(C)C`, the figure is 4.7 nM; as for `COC(=O)[C@H](CC1CCCCC1)NC(=O)[C@H](CC(C)C)NC(=O)Cc1ccccc1`, 800 nM; as for `CCCCN(C)C(=O)[C@@H](CC1CCCCC1)NC(=O)[C@H](CC(C)C)NC(=O)Cc1ccccc1`, 1000 nM.
`CCCCN(C)C(=O)[C@H](CC1CCCCC1)NC(=O)[C@H](CC(C)C)NC(=O)C(O)(O)c1ccccc1` came in with an IC50 of 1 nM.
Still for that read-out and setting: under `CCCCN(C)C(=O)[C@H](CC1CCCCC1)NC(=O)CNC(=O)Cc1cc(F)cc(F)c1` stands 300 nM.
Same read-out and setting: as for `CC(C)C[C@H](NC(=O)Cc1ccccc1)C(=O)N[C@@H](CC1CCCCC1)C(=O)N1CCCCC1`, the figure is 50 nM; as for `CCCCN(C)C(=O)[C@H](CC1CCCCC1)NC(=O)[C@H](CC(C)C)NC(=O)Cc1ccccc1`, 17 nM.
For `CCCCN(C)C(=O)[C@H](CC1CCCCC1)NC(=O)[C@H](CC(C)C)NC(=O)Cc1cccc(N)c1`, the IC50 was > 2500 nM.
Same read-out and setting: as for `CCCCNC(=O)[C@H](CC1CCCCC1)NC(=O)[C@H](CC(C)C)NC(=O)Cc1ccccc1`, the figure is 240 nM.
Still for that read-out and setting: as for `CC(C)CCC(=O)[C@H](CC1CCCCC1)NC(=O)[C@H](CC(C)C)NC(=O)Cc1ccccc1`, the figure is 300 nM; as for `CCCCN(C)C(=O)[C@H](CC1CCCCC1)NC(=O)[C@H](CC(C)C)NC(=O)[C@@H](OC)c1ccccc1`, 2000 nM.
`CCCCN(C)C(=O)[C@H](CC1CCCCC1)NC(=O)[C@H](CC(C)C)NC(=O)Cc1cccc(C)c1` had an IC50 of 454 nM.
Still for that read-out and setting: as for `CCCCN(C)C(=O)[C@H](CC1CCCCC1)NC(=O)[C@@H]1CCCCN1C(=O)[C@@H](O)c1ccccc1`, the figure is > 2500 nM; as for `CC(C)C[C@H](NC(=O)Cc1ccccc1)C(=O)N[C@@H](CC1CCCCC1)C(=O)N(C)CC(C)C`, 13 nM; as for `CCCCN(C)C(=O)[C@H](CC1CCCCC1)NC(=O)[C@H](CC(C)C)NC(=O)Cc1cccc(Cl)c1`, 52 nM.
On to `CCCCN(C)C[C@H](CC1CCCCC1)NC(=O)[C@H](CC(C)C)NC(=O)Cc1ccccc1`, for which the IC50 was 1700 nM.
On the same count and under the same terms, as for `CC(C)CC[C@@H](O)[C@H](CC1CCCCC1)NC(=O)[C@H](CC(C)C)NC(=O)Cc1ccccc1`, the figure is 1200 nM; as for `CON(C)C(=O)[C@H](CC1CCCCC1)NC(=O)[C@H](CC(C)C)NC(=O)Cc1ccccc1`, 130 nM.
Still for that read-out and setting: under `CCCCN(C)C(=O)[C@H](CC1CCCCC1)NC(=O)[C@H](CC(C)C)NC(=O)CCc1ccccc1` stands 160 nM; under `CCCCN(C)C(=O)[C@H](CC1CCCCC1)NC(=O)[C@H](CC(C)C)NC(=O)/C=C/c1ccccc1`, > 2600 nM.
Still for that read-out and setting: as for `CCCCN(C)C(=O)[C@H](CC1CCCCC1)NC(=O)[C@H](CC(C)C)NC(=O)[C@](C)(OC)c1ccccc1`, the figure is > 2500 nM.
Consider `CCCCN(C)C(=O)[C@H](CC1CCCCC1)NC[C@H](CC(C)C)NC(=O)[C@@H](O)c1ccccc1`, for which the IC50 is > 2500 nM.
On the same count and under the same terms, as for `CC(C)C[C@H](NC(=O)Cc1ccccc1)C(=O)N[C@@H](CC1CCCCC1)C(=O)N(C)Cc1ccccc1`, the figure is 39 nM.
On the same count and under the same terms, as for `CCCCN(C)C(=O)[C@H](CC1CCCCC1)NC(=O)[C@H](C)NC(=O)Cc1cc(F)cc(F)c1`, the figure is 32 nM.
Compound `CCCCN(C)C(=O)[C@H](CC1CCCCC1)NC(=O)[C@H](CC(C)C)NC(=O)Cc1cc(OC)cc(OC)c1` registered an IC50 of 800 nM. This IC50 lies about 25-fold higher than the previous one.
Compound `CCCCN(C)C(=O)[C@H](CC1CCCCC1)NC(=O)[C@H](CC(C)C)NC(=O)c1ccccc1` displayed an IC50 of 3200 nM.
Same read-out and setting: under `CCCCN(C)C(=O)[C@H](CC1CCCCC1)NC(=O)[C@H](CC(C)C)NC(=O)Cc1cc(C(F)(F)F)cc(C(F)(F)F)c1` stands 408 nM.

These data come from ChEMBL document CHEMBL1147518, “Hydroxytriamides as potent gamma-secretase inhibitors” (Bioorg Med Chem Lett, 2004).
